{
  "source": "ChEMBL document CHEMBL1124614",
  "about": "“A carboxy-terminus truncated analogue of angiotensin II, [Sar1]angiotensin II-(1-7)-amide, provides an entry to a new class of angiotensin II antagonists” (J Med Chem, 1989)",
  "key": {"[1]": {"assay": "Rate constant was determined for the compound", "format": "ADME"}, "Rattus norvegicus [2]": {"system": "Rattus norvegicus", "assay": "Variation in mean arterial pressure produced by angiotensin II, 40 min after administration (dose 10 ug/kg/min) in rats; 96/4", "format": "functional, Artery", "procedure,_shortened": "(§1)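 Rats were anesthetized and ganglion-blocked. Antagonist was given by iv infusion in µg/kg per min. The pressor response to angiotensin II (30 ng/kg iv) was measured before infusion, during infusion, and 5, 10, 20, 40 and 60 min after it. Responses are given as % of the pre-infusion control, as mean ± SEM, with n = 4–6 rats.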"}, "Rattus norvegicus [3]": {"system": "Rattus norvegicus", "assay": "Variation in mean arterial pressure produced by angiotensin II, 10 min after administration (dose 10 ug/kg/min) in rats; 50/5", "format": "functional, Artery", "procedure,_shortened": "as §1"}, "Rattus norvegicus [4]": {"system": "Rattus norvegicus", "assay": "Variation in mean arterial pressure produced by angiotensin II, 5 min after administration (dose 10 ug/kg/min) in rats; 29/5", "format": "functional, Artery", "procedure,_shortened": "as §1"}, "Rattus norvegicus [5]": {"system": "Rattus norvegicus", "assay": "Variation in mean arterial pressure, produced by angiotensin II upon administration at 10 ug/kg/min in rats", "format": "functional, Artery", "procedure,_shortened": "as §1"}, "Rattus norvegicus [6]": {"system": "Rattus norvegicus", "assay": "Variation in mean arterial pressure produced by angiotensin II, 60 min after administration (dose 10 ug/kg/min) in rats; 94/6", "format": "functional, Artery", "procedure,_shortened": "as §1"}, "Rattus norvegicus [7]": {"system": "Rattus norvegicus", "assay": "Variation in mean arterial pressure produced by angiotensin II, 20 min after administration (dose 10 ug/kg/min) in rats; 78/5", "format": "functional, Artery", "procedure,_shortened": "as §1"}, "Rattus norvegicus [8]": {"system": "Rattus norvegicus", "assay": "Variation in mean arterial pressure produced by angiotensin II, 10 min after administration (dose: 60 ug/kg/min) in rats; 61/5", "format": "functional, Artery", "procedure,_shortened": "as §1"}, "Oryctolagus cuniculus": {"organism": "Oryctolagus cuniculus", "assay": "Tested for antagonist activity in rabbit aortic rings, pA2 values were determined from Schild plots.", "format": "functional", "details": "Aorta, read-out: pA2 (converted)", "procedure,_shortened": "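Isolated rabbit aortic rings were used and contraction was recorded. Agonist activity was tested up to 10⁻⁵ M. For antagonism, angiotensin II concentration-response curves were run with and without three antagonist concentrations. pD2 was taken from the curves and pA2 from Schild plots fitted by least squares.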"}, "Rattus norvegicus [9]": {"system": "Rattus norvegicus", "assay": "Variation in mean arterial pressure produced by angiotensin II, 20 min after administration (dose: 60 ug/kg/min) in rats; 78/5", "format": "functional, Artery", "procedure,_shortened": "as §1"}, "Rattus norvegicus [10]": {"organism": "Rattus norvegicus", "assay": "Concentration at which compound antagonizes increase in arterial pressure produced by angiotensin II", "details": "Artery"}, "Rattus norvegicus [11]": {"system": "Rattus norvegicus", "assay": "Variation in mean arterial pressure produced by angiotensin II, 40 min after administration (dose: 60 ug/kg/min) in rats; 91/4", "format": "functional, Artery", "procedure,_shortened": "as §1"}, "Rattus norvegicus [12]": {"system": "Rattus norvegicus", "assay": "Variation in mean arterial pressure, produced by angiotensin II upon administration at 60 ug/kg/min in rats; 6/3", "format": "functional, Artery", "procedure,_shortened": "as §1"}, "Rattus norvegicus [13]": {"system": "Rattus norvegicus", "assay": "Variation in mean arterial pressure produced by angiotensin II, 5 min after administration (dose: 60 ug/kg/min) in rats; 50/5", "format": "functional, Artery", "procedure,_shortened": "as §1"}, "Rattus norvegicus [14]": {"system": "Rattus norvegicus", "assay": "Variation in mean arterial pressure produced by angiotensin II, 60 min after administration (dose: 60 ug/kg/min) in rats; 91/5", "format": "functional, Artery", "procedure,_shortened": "as §1"}, "Rattus norvegicus [15]": {"system": "Rattus norvegicus", "assay": "Variation in mean arterial pressure produced by angiotensin II, 5 min after administration (dose 30 ug/kg/min) in rats; 35/1", "format": "functional, Artery", "procedure,_shortened": "as §1"}, "Rattus norvegicus [16]": {"system": "Rattus norvegicus", "assay": "Variation in mean arterial pressure produced by angiotensin II, 60 min after administration (dose 30 ug/kg/min) in rats; 97/3", "format": "functional, Artery", "procedure,_shortened": "as §1"}, "Rattus norvegicus [17]": {"system": "Rattus norvegicus", "assay": "Variation in mean arterial pressure produced by angiotensin II, 10 min after administration (dose 30 ug/kg/min) in rats; 63/3", "format": "functional, Artery", "procedure,_shortened": "as §1"}, "Rattus norvegicus [18]": {"system": "Rattus norvegicus", "assay": "Variation in mean arterial pressure, produced by angiotensin II upon administration at 30 ug/kg/min in rats", "format": "functional, Artery", "procedure,_shortened": "as §1"}, "Rattus norvegicus [19]": {"system": "Rattus norvegicus", "assay": "Variation in mean arterial pressure produced by angiotensin II, 40 min after administration (dose 30 ug/kg/min) in rats; 96/4", "format": "functional, Artery", "procedure,_shortened": "as §1"}, "Rattus norvegicus [20]": {"system": "Rattus norvegicus", "assay": "Variation in mean arterial pressure produced by angiotensin II, 20 min after administration (dose 30 ug/kg/min) in rats; 87/4", "format": "functional, Artery", "procedure,_shortened": "as §1"}, "Canis familiaris": {"organism": "Canis familiaris", "assay": "Antagonistic effect on aldosterone secretion by zona glomerulosa cells from canine adrenal glands", "format": "functional", "details": "Canis lupus familiaris; Adrenal gland"}},
  "note": "Peptide text beside a SMILES is read from it.",
  "data": [
    {"smiles": "CC[C@H](C)[C@H](NC(=O)[C@H](Cc1ccc(O)cc1)NC(=O)[C@@H](NC(=O)[C@H](CCCNC(=N)N)NC(=O)[C@@H](N)CC(=O)O)C(C)C)C(=O)N[C@@H](Cc1cnc[nH]1)C(=O)N1CCC[C@H]1C(=O)N[C@@H](Cc1ccccc1)C(=O)O", "note": "[ANGIOTENSIN II]", "values": [
      {"measurement": "pD2", "setting": "[1]", "value": 8.98}
    ]},
    {"smiles": "CNCC(=O)N[C@@H](CCCNC(=N)N)C(=O)N[C@H](C(=O)N[C@@H](Cc1ccc(O)cc1)C(=O)N[C@H](C(=O)N[C@@H](Cc1cnc[nH]1)C(=O)N1CCC[C@H]1C(=O)N[C@@H](C)C(=O)O)C(C)C)C(C)C", "note": "[SARALASIN]", "values": [
      {"measurement": "Control", "setting": "Rattus norvegicus [2]", "value": 96, "unit": "%"},
      {"measurement": "Control", "setting": "Rattus norvegicus [3]", "value": 50, "unit": "%"},
      {"measurement": "Control", "setting": "Rattus norvegicus [4]", "value": 29, "unit": "%"},
      {"measurement": "Control", "setting": "Rattus norvegicus [5]", "value": 0, "unit": "%"},
      {"measurement": "Control", "setting": "Rattus norvegicus [6]", "value": 94, "unit": "%"},
      {"measurement": "Control", "setting": "Rattus norvegicus [7]", "value": 78, "unit": "%"}
    ]},
    {"smiles": "CC[C@H](C)[C@H](NC(=O)[C@H](Cc1ccc(O)cc1)NC(=O)[C@@H](NC(=O)[C@H](CCCN=C(N)N)NC(=O)CNC)C(C)C)C(=O)N[C@@H](Cc1c[nH]cn1)C(=O)N1CCC[C@H]1C(N)=O", "values": [
      {"measurement": "Control", "setting": "Rattus norvegicus [8]", "value": 61, "unit": "%"},
      {"measurement": "Kb", "setting": "Oryctolagus cuniculus", "value": 23.4, "unit": "nM"},
      {"measurement": "Control", "setting": "Rattus norvegicus [9]", "value": 78, "unit": "%"},
      {"measurement": "Concentration (ug min-1 kg-1)", "setting": "Rattus norvegicus [10]", "value": 60},
      {"measurement": "Control", "setting": "Rattus norvegicus [11]", "value": 91, "unit": "%"},
      {"measurement": "Control", "setting": "Rattus norvegicus [12]", "value": 6, "unit": "%"},
      {"measurement": "Control", "setting": "Rattus norvegicus [13]", "value": 50, "unit": "%"},
      {"measurement": "Control", "setting": "Rattus norvegicus [14]", "value": 91, "unit": "%"}
    ]},
    {"smiles": "CC[C@H](C)[C@H](NC(=O)[C@H](Cc1ccc(OC)cc1)NC(=O)[C@@H](NC(=O)[C@H](CCCN=C(N)N)NC(=O)CNC)C(C)C)C(=O)N[C@@H](Cc1c[nH]cn1)C(=O)N1CCC[C@H]1C(=O)N[C@@H](Cc1ccccc1)C(=O)O", "values": [
      {"measurement": "Control", "setting": "Rattus norvegicus [15]", "value": 35, "unit": "%"},
      {"measurement": "Control", "setting": "Rattus norvegicus [16]", "value": 97, "unit": "%"},
      {"measurement": "Control", "setting": "Rattus norvegicus [17]", "value": 63, "unit": "%"},
      {"measurement": "Control", "setting": "Rattus norvegicus [18]", "value": 0, "unit": "%"},
      {"measurement": "Control", "setting": "Rattus norvegicus [19]", "value": 96, "unit": "%"},
      {"measurement": "Control", "setting": "Rattus norvegicus [20]", "value": 87, "unit": "%"}
    ]},
    {"smiles": "CC(C)[C@H](NC(=O)[C@H](CCCN=C(N)N)NC(=O)[C@@H](N)CC(=O)O)C(=O)N[C@@H](Cc1ccc(O)cc1)C(=O)N[C@H](C(=O)N[C@@H](Cc1c[nH]cn1)C(=O)N1CCC[C@H]1C(=O)O)C(C)C", "note": "(H-DRVYVHP-OH)", "values": [
      {"measurement": "Concentration", "setting": "Canis familiaris", "value": 1, "unit": "mM"}
    ]}
  ]
}
